Screening data as filed in PubChem BioAssay.
TRPC4 act = TRPC4 (mouse) channel activation. B-score at 10 µM. AID 2237. HEK293 TRPC4beta/mu-opioid, Fluo4 calcium fluorescence; stronger effect = higher value. 310,000 tested, 0.49% active. Q9QUQ5;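 active = B-score above 5 SD of library B-scores, and initial fluorescence ratio not above library mean plus 5 SD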;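 note: positive B-score marks a calcium rise read as TRPC4 activation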
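Material: TRPC4beta and mu-opioid receptor HEK293 stable cells | Incubation: 45 min room-temperature Fluo4 loading, 110 s read | Detection: Kinetic Fluo4 calcium fluorescence | Measure: Integrated baseline-normalised fluorescence ratio, converted to per-well B score | Benchmarks: Low control buffer alone, high control maximal DAMGO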
TRPC4 PAM = allosteric potentiators of mouse TRPC4 channel; HEK293 TRPC4beta/mu-opioid, DAMGO EC20, Fluo-4 Ca2+ flux; stronger effect = higher value; Q9QUQ5; 310,000 tested, 0.42% active; B-score at 10 µM;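 active = B-score of calcium response area above 5 SD of library B-scores, with initial fluorescence ratio within 5 SD of library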
Kir21 inh = inhibitors of mouse Kir2.1 inward-rectifier potassium channel; B-score at 10 µM; P35561; AID 1672; 310,000 tested, 0.85% active; HEK293-Kir2.1, FluxOR thallium flux fluorescence; stronger effect = lower value;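 active = fluorescence ratio B-score at or below minus 3 SD of library scores, with starting-brightness B-score within 2 SD, cut at about -4.2 in these data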;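 note: channel flux triggered by added potassium and thallium sulfate stimulus; B-score of peak minus minimum fluorescence over baseline after thallium stimulus; more negative B-score means stronger Kir2.1 block with less thallium influx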
TRPC6 act = mouse TRPC6 channel activation. AID 2550. 310,000 tested, 0.13% active. HEK293-TRPC6 membrane potential dye fluorescence; stronger effect = higher value. B-score at 10 µM;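 active = B-score of the integrated fluorescence ratio above library mean plus 3 SD, and starting fluorescence ratio within library mean plus 5 SD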;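 note: higher score means more depolarization so channel activation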
Target sequence (Q61143 whole entry, looked up): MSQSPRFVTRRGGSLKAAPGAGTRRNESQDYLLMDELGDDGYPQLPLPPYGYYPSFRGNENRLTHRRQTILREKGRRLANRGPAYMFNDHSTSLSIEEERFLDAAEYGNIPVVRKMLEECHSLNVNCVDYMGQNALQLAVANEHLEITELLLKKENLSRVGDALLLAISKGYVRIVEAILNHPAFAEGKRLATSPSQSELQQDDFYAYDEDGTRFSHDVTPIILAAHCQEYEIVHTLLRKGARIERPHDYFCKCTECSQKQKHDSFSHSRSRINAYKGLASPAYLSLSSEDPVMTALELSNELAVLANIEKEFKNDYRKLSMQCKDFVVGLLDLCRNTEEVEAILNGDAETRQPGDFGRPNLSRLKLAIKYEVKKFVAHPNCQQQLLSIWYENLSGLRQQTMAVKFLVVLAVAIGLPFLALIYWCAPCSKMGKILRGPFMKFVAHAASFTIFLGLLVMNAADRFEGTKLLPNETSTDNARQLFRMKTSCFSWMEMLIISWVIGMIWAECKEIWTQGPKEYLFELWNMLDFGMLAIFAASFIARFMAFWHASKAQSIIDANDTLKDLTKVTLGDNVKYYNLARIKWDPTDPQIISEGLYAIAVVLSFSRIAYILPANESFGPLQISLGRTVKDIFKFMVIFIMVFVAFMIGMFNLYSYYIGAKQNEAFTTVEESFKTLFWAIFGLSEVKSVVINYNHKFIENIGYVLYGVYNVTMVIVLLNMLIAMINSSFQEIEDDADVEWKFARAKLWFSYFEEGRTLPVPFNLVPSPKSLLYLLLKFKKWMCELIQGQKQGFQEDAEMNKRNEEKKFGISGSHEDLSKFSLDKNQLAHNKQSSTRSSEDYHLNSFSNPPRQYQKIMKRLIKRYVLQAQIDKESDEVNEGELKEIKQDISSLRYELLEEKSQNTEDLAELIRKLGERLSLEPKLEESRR
TRPC6 inh = blocks the mouse TRPC6 cation channel; Q61143; HEK293-TRPC6, membrane potential dye, ACh-evoked depolarization; stronger effect = lower value; B-score at 10 µM; 310,000 tested, 1.1% active;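 active = B-score under library mean minus 3 SD, initial fluorescence not abnormally high, positive integrated signal ratio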;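 note: B-score derived from integrated fluorescence ratio over the kinetic read; more negative B-score means stronger inhibition of depolarization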
TRPC4 block = blocks the mouse TRPC4 cation channel. Q9QUQ5. HEK293 TRPC4beta/mu-opioid, DAMGO-evoked Fluo4 calcium flux; stronger effect = lower value. B-score at 10 µM. 300,000 tested, 0.39% active. AID 2247;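 active = B-score over 3 SD under the library average, no early fluorescence shift, positive overall ratio signal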
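Assay system – HEK293 line stably carrying TRPC4beta and mu-opioid receptor · Doses – single dose · Detection – Fluo4 calcium-dye fluorescence, kinetic read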
Of the large screens only hits and unclear results are named; the others gave an inactive call. Sampled rows, rich in hits. Any-hit rate of the full collection: about 2.9%.

COc1ccc(C)cc1NC(=O)CNc1ccccc1CN(C)C1CCCCC1	none
Cc1cc(Nc2cccc(O)c2)c2ccccc2n1	TRPC4 block -5
CCOc1ccc(CSC(=N)N)cc1[N+](=O)[O-]	TRPC4 act 77
NC(=O)c1nsc(C(=O)N(Cc2ccco2)C(C(=O)NCc2ccc(F)cc2)c2ccc(O)cc2)c1N (configuration not stated)	TRPC4 block -6
COc1ccc(CN=C2NN=C(c3ccc(Cl)cc3)CS2)cc1	TRPC4 block -6
CN(CC(=O)NC1CCCc2ccccc21)C1CCCCC1 (configuration not stated)	TRPC4 block -5
COc1ccc(-c2noc(N3CCCC(C(=O)Nc4ccccc4F)C3)n2)cc1 (configuration not stated)	none
CC1(C)CC(=O)C(C(c2ccc(F)cc2)C2C(=O)CC(C)(C)CC2=O)C(=O)C1	none
CCOCCn1c(=O)c2c(nc3n2CCN3c2ccc(C)cc2)n(C)c1=O	none
CCCCN(CC)CCCNC(=O)c1cc2cc3ccc(C)cc3nc2o1	TRPC4 PAM 16
CN(C(=S)NC(=O)CCCOc1ccc(Cl)cc1Cl)c1ccccc1	Kir21 inh -4.89
Cc1cc(SCC(=O)N/N=C/c2ccc(C(=O)O)cc2)nc2ccccc12	none
CCCCCCCN1C(Nc2ccccc2)=NC[C@@H]1CC(C)C	Kir21 inh -4.9
COc1ccccc1OCC(=O)NC1CCCc2ccccc21 (configuration not stated)	Kir21 inh -4.9
Cc1cc2cc3c(cc2nc1SCc1ccc(C(=O)O)cc1)OCCO3	none
CCCCCCn1c(C(C)NC(=O)c2ccco2)nc2ccccc21 (configuration not stated)	Kir21 inh -9
Cc1ccc(NC(=O)c2cc(N3C(=O)C=CC3=O)ccc2N2CCOCC2)cc1	TRPC4 block -6
COc1cc(N2N=C(c3ccccc3)CC2c2ccccc2)c(C=O)cc1C=O (configuration not stated)	none
CCOCCOC(=O)C1=C(C)N(C)C(=O)NC1c1cc(Cl)c(O)c(OCC)c1 (configuration not stated)	none
CCCCN(CC)CCCNC(=O)c1csc2c1CCCCC2	TRPC4 act 111
CN1CCN(Cc2nc3c(c(=O)[nH]c(=O)n3C)n2CCc2ccccc2)CC1	none
COc1ccc(C(=O)N/C(=C/c2ccco2)C(=O)N2CCCCCC2)cc1	none
Clc1ccc(OCCn2ccnc2)c(Br)c1	TRPC4 PAM 21
C=CCNCCCOc1ccc(Cl)cc1Br	TRPC4 PAM 16
N#C/C(=C\c1c(N(Cc2ccccc2)Cc2ccccc2)nc2ccccn2c1=O)C(N)=O	none
COCCn1c(=NC(=O)CSC(C)=O)sc2cc(OC)ccc21	none
Cn1c(=O)cc(SCC(=O)NCCC2=CCCCC2)c2ccccc21	Kir21 inh -5.49
CC(C)c1ccc(-c2nnn(Cc3nc4ccccc4s3)n2)cc1	none
Cc1cc(OCc2cc(C(=O)NCC3(C)COC3)no2)cc(C)c1Cl	TRPC4 block -6
COc1cccc(OCC(O)CN2CCN(c3ncccn3)CC2)c1 (configuration not stated)	none
CCN1CCN(c2ccc(S(=O)(=O)N3CCOCC3)cc2NC(=O)c2ccc(Cl)cc2Cl)CC1	none
CCCCCCCCNC(=O)CCNC(=O)c1ccc(C(C)(C)C)cc1	none
COc1ccccc1CNCc1cc(Br)ccc1OC	Kir21 inh -6.05
Cc1cccc(S(=O)(=O)N2CCCc3ccccc32)c1	Kir21 inh -6.38
Nc1nc(-c2ccccc2)cc(-c2ccccc2O)n1	none
CC(C)(C)c1cc(C(=O)NCc2cc(F)cc3c2OCOC3)n(Cc2ccccc2)n1	TRPC4 PAM 13
CCc1ccc(-c2cc(C(=O)N/N=C/c3ccccn3)[nH]n2)cc1	none
